# Data as given in ChEMBL document CHEMBL5303300, “EUbOPEN Chemogenomics Library - Multiplex” (2023).
# Values joined by “and” are separate entries in the source; they are usually repeats but may differ in a detail not shown here. Equal entries are not always repeated.
# Test system: Fibroblast
# Test: Multiplex assay against human fibroblast
# Assay type: toxicity, cell-based
# Details: number of replicates 2
# Outline: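 Compound was added to live cells that had been stained at seeding with Hoechst33342, BioTracker Green Microtubule Cytoskeleton Dye, MitoTracker Red and Annexin V Alexa Fluor 680, and imaging followed on a CQ1 microscope at 37°C and 5% CO2. CellPathfinder machine-learning gating divided cells into Hoechst high-intensity objects or normal cells, normal cells into healthy, pyknosed or fragmented nuclei, and pyknosed cells into mitotic or apoptotic. Tubulin, mitochondrial-mass and membrane-permeability phenotypes are per cents of healthy-nucleus cells.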
# [1] = 12 h, 1 µM, compound concentration 1 uM
# [2] = 12 h, 10 µM, compound concentration 10 uM
# [3] = 24 h, 1 µM, compound concentration 1 uM
# [4] = 24 h, 10 µM, compound concentration 10 uM
# [5] = 48 h, 1 µM, compound concentration 1 uM
# [6] = 48 h, 10 µM, compound concentration 10 uM
smiles,measurement,setting,value
C[C@H](N)Cn1ccc2cc(F)c(Cl)cc21.O=C(O)/C=C/C(=O)O,Population Apoptotic (%),[1],44% and 40%
same,Population Fragmented Nuclei (%),[1],14%
same,Population Healthy Nuclei (%),[1],74% and 61%
same,Population Hoechst High Intensity Objects (%),[1],0%
same,Population Membrane Permeable-Phenotype (%),[1],5% and 6%
same,Population Mitochondria Different-Phenotype (%),[1],0% and 1%
same,Population Mitotic Cells (%),[1],55% and 60%
same,Population Normal (%),[1],100%
same,Population Pyknosed Nuclei (%),[1],11% and 24%
same,Population Tubulin-Different-Phenotype (%),[1],14% and 11%
same,Total Cell Count,[1],252 and 208
same,Population Apoptotic (%),[2],45% and 37%
same,Population Fragmented Nuclei (%),[2],14% and 22%
same,Population Healthy Nuclei (%),[2],69% and 58%
same,Population Hoechst High Intensity Objects (%),[2],0%
same,Population Membrane Permeable-Phenotype (%),[2],11% and 12%
same,Population Mitochondria Different-Phenotype (%),[2],3% and 6%
same,Population Mitotic Cells (%),[2],54% and 62%
same,Population Normal (%),[2],100%
same,Population Pyknosed Nuclei (%),[2],16% and 19%
same,Population Tubulin-Different-Phenotype (%),[2],24% and 26%
same,Total Cell Count,[2],189 and 184
same,Population Apoptotic (%),[3],42% and 68%
same,Population Healthy Nuclei (%),[3],25% and 72%
same,Population Hoechst High Intensity Objects (%),[3],1% and 0%
same,Population Mitochondria Different-Phenotype (%),[3],2% and 1%
same,Population Mitotic Cells (%),[3],57% and 31%
same,Population Normal (%),[3],98% and 99%
same,Population Pyknosed Nuclei (%),[3],23% and 11%
same,Total Cell Count,[3],149 and 256
same,Population Apoptotic (%),[4],53% and 51%
same,Population Fragmented Nuclei (%),[4],24% and 28%
same,Population Healthy Nuclei (%),[4],63% and 56%
same,Population Hoechst High Intensity Objects (%),[4],0%
same,Population Membrane Permeable-Phenotype (%),[4],4% and 7%
same,Population Mitochondria Different-Phenotype (%),[4],0% and 5%
same,Population Mitotic Cells (%),[4],46% and 48%
same,Population Normal (%),[4],99% and 100%
same,Population Pyknosed Nuclei (%),[4],12% and 14%
same,Population Tubulin-Different-Phenotype (%),[4],23% and 28%
same,Total Cell Count,[4],208
same,Population Apoptotic (%),[5],65% and 56%
same,Population Fragmented Nuclei (%),[5],18% and 21%
same,Population Healthy Nuclei (%),[5],67% and 59%
same,Population Hoechst High Intensity Objects (%),[5],0%
same,Population Membrane Permeable-Phenotype (%),[5],4% and 5%
same,Population Mitochondria Different-Phenotype (%),[5],0% and 1%
same,Population Mitotic Cells (%),[5],34% and 43%
same,Population Normal (%),[5],100% and 99%
same,Population Pyknosed Nuclei (%),[5],13% and 18%
same,Population Tubulin-Different-Phenotype (%),[5],7% and 9%
same,Total Cell Count,[5],258 and 233
same,Population Apoptotic (%),[6],60% and 65%
same,Population Fragmented Nuclei (%),[6],33% and 30%
same,Population Healthy Nuclei (%),[6],58% and 60%
same,Population Hoechst High Intensity Objects (%),[6],0%
same,Population Membrane Permeable-Phenotype (%),[6],4% and 6%
same,Population Mitochondria Different-Phenotype (%),[6],0% and 1%
same,Population Mitotic Cells (%),[6],40% and 35%
same,Population Normal (%),[6],99%
same,Population Pyknosed Nuclei (%),[6],7% and 9%
same,Population Tubulin-Different-Phenotype (%),[6],22% and 18%
same,Total Cell Count,[6],255 and 217
CN1CCN(c2ccc(-n3cc(-c4ccncc4OCC4CCNCC4)cn3)cc2)CC1,Population Apoptotic (%),[1],44%
same,Population Fragmented Nuclei (%),[1],13% and 12%
same,Population Healthy Nuclei (%),[1],58% and 71%
same,Population Hoechst High Intensity Objects (%),[1],0%
same,Population Membrane Permeable-Phenotype (%),[1],3% and 8%
same,Population Mitochondria Different-Phenotype (%),[1],2% and 0%
same,Population Mitotic Cells (%),[1],55%
same,Population Normal (%),[1],100%
same,Population Pyknosed Nuclei (%),[1],27% and 16%
same,Population Tubulin-Different-Phenotype (%),[1],15% and 14%
same,Total Cell Count,[1],131 and 173
same,Population Apoptotic (%),[2],38% and 75%
same,Population Fragmented Nuclei (%),[2],13% and 25%
same,Population Healthy Nuclei (%),[2],72% and 63%
same,Population Hoechst High Intensity Objects (%),[2],0%
same,Population Membrane Permeable-Phenotype (%),[2],2% and 4%
same,Population Mitochondria Different-Phenotype (%),[2],1% and 3%
same,Population Mitotic Cells (%),[2],61% and 25%
same,Population Normal (%),[2],100%
same,Population Pyknosed Nuclei (%),[2],14% and 10%
same,Population Tubulin-Different-Phenotype (%),[2],34% and 31%
same,Total Cell Count,[2],179 and 182
same,Population Apoptotic (%),[3],56% and 48%
same,Population Fragmented Nuclei (%),[3],13% and 14%
same,Population Healthy Nuclei (%),[3],58% and 68%
same,Population Hoechst High Intensity Objects (%),[3],0%
same,Population Membrane Permeable-Phenotype (%),[3],7% and 9%
same,Population Mitochondria Different-Phenotype (%),[3],2% and 1%
same,Population Mitotic Cells (%),[3],43% and 51%
same,Population Normal (%),[3],100%
same,Population Pyknosed Nuclei (%),[3],28% and 17%
same,Population Tubulin-Different-Phenotype (%),[3],17% and 13%
same,Total Cell Count,[3],131 and 178
same,Population Apoptotic (%),[4],39% and 47%
same,Population Fragmented Nuclei (%),[4],20% and 26%
same,Population Healthy Nuclei (%),[4],65% and 61%
same,Population Hoechst High Intensity Objects (%),[4],0%
same,Population Membrane Permeable-Phenotype (%),[4],8% and 5%
same,Population Mitochondria Different-Phenotype (%),[4],7% and 13%
same,Population Mitotic Cells (%),[4],60% and 52%
same,Population Normal (%),[4],100%
same,Population Pyknosed Nuclei (%),[4],14% and 11%
same,Population Tubulin-Different-Phenotype (%),[4],52% and 44%
same,Total Cell Count,[4],189 and 192
same,Population Apoptotic (%),[5],75% and 66%
same,Population Fragmented Nuclei (%),[5],21% and 16%
same,Population Healthy Nuclei (%),[5],61% and 72%
same,Population Hoechst High Intensity Objects (%),[5],0%
same,Population Membrane Permeable-Phenotype (%),[5],10% and 4%
same,Population Mitochondria Different-Phenotype (%),[5],1% and 0%
same,Population Mitotic Cells (%),[5],25% and 33%
same,Population Normal (%),[5],100%
same,Population Pyknosed Nuclei (%),[5],16% and 10%
same,Population Tubulin-Different-Phenotype (%),[5],17% and 10%
same,Total Cell Count,[5],142 and 191
same,Population Apoptotic (%),[6],76% and 73%
same,Population Fragmented Nuclei (%),[6],31% and 30%
same,Population Healthy Nuclei (%),[6],54% and 61%
same,Population Hoechst High Intensity Objects (%),[6],0%
same,Population Membrane Permeable-Phenotype (%),[6],2% and 4%
same,Population Mitochondria Different-Phenotype (%),[6],11% and 13%
same,Population Mitotic Cells (%),[6],23% and 26%
same,Population Normal (%),[6],99% and 100%
same,Population Pyknosed Nuclei (%),[6],14% and 7%
same,Population Tubulin-Different-Phenotype (%),[6],59% and 48%
same,Total Cell Count,[6],212 and 189
COc1ccc(NC(=O)c2ccc(-c3ccc(-c4noc(C)n4)cc3C)cc2)cc1OCCN(C)C.Cl,Population Apoptotic (%),[1],34% and 50%
same,Population Fragmented Nuclei (%),[1],23% and 26%
same,Population Healthy Nuclei (%),[1],60% and 51%
same,Population Hoechst High Intensity Objects (%),[1],0%
same,Population Mitochondria Different-Phenotype (%),[1],6% and 5%
same,Population Mitotic Cells (%),[1],65% and 50%
same,Population Normal (%),[1],100% and 99%
same,Population Pyknosed Nuclei (%),[1],15% and 21%
same,Population Tubulin-Different-Phenotype (%),[1],39% and 56%
same,Total Cell Count,[1],247 and 176
same,Population Fragmented Nuclei (%),[2],14% and 30%
same,Population Healthy Nuclei (%),[2],29% and 48%
same,Population Hoechst High Intensity Objects (%),[2],2% and 0%
same,Population Membrane Permeable-Phenotype (%),[2],14% and 7%
same,Population Mitochondria Different-Phenotype (%),[2],29% and 25%
same,Population Normal (%),[2],97% and 100%
same,Population Pyknosed Nuclei (%),[2],56% and 20%
same,Population Tubulin-Different-Phenotype (%),[2],82% and 72%
same,Total Cell Count,[2],117 and 158
same,Population Apoptotic (%),[3],46% and 65%
same,Population Fragmented Nuclei (%),[3],32% and 19%
same,Population Healthy Nuclei (%),[3],58% and 57%
same,Population Hoechst High Intensity Objects (%),[3],2% and 0%
same,Population Membrane Permeable-Phenotype (%),[3],4% and 6%
same,Population Mitochondria Different-Phenotype (%),[3],10% and 9%
same,Population Mitotic Cells (%),[3],53% and 34%
same,Population Normal (%),[3],97% and 99%
same,Population Pyknosed Nuclei (%),[3],9% and 22%
same,Population Tubulin-Different-Phenotype (%),[3],44% and 59%
same,Total Cell Count,[3],288 and 170
same,Population Apoptotic (%),[4],94% and 90%
same,Population Fragmented Nuclei (%),[4],13% and 26%
same,Population Healthy Nuclei (%),[4],16% and 10%
same,Population Hoechst High Intensity Objects (%),[4],0%
same,Population Mitochondria Different-Phenotype (%),[4],38% and 83%
same,Population Mitotic Cells (%),[4],5% and 9%
same,Population Normal (%),[4],100%
same,Population Pyknosed Nuclei (%),[4],69% and 62%
same,Population Tubulin-Different-Phenotype (%),[4],72% and 66%
same,Total Cell Count,[4],108 and 116
same,Population Apoptotic (%),[5],86% and 73%
same,Population Fragmented Nuclei (%),[5],25% and 32%
same,Population Healthy Nuclei (%),[5],62% and 60%
same,Population Hoechst High Intensity Objects (%),[5],0% and 1%
same,Population Membrane Permeable-Phenotype (%),[5],6% and 1%
same,Population Mitochondria Different-Phenotype (%),[5],6% and 5%
same,Population Mitotic Cells (%),[5],13% and 26%
same,Population Normal (%),[5],100% and 98%
same,Population Pyknosed Nuclei (%),[5],12% and 6%
same,Population Tubulin-Different-Phenotype (%),[5],36% and 23%
same,Total Cell Count,[5],191 and 281
same,Population Apoptotic (%),[6],95% and 96%
same,Population Fragmented Nuclei (%),[6],20% and 25%
same,Population Healthy Nuclei (%),[6],15% and 7%
same,Population Hoechst High Intensity Objects (%),[6],0%
same,Population Mitochondria Different-Phenotype (%),[6],18% and 25%
same,Population Mitotic Cells (%),[6],4%
same,Population Normal (%),[6],100%
same,Population Pyknosed Nuclei (%),[6],63% and 66%
same,Population Tubulin-Different-Phenotype (%),[6],81% and 87%
same,Total Cell Count,[6],102 and 112
